According to ChEMBL document CHEMBL1123531, “1,2-bis(arylsulfonyl)hydrazines. 2. The influence of arylsulfonyl and aralkylsulfonyl substituents on antitumor and alkylating activity” (1986):
Several values for one entry are separate records, joined by “and”; a condition that tells them apart may be missing. Equal values may be shown once.

Experiments:
[1] = system: Mus musculus; assay: (§1) Compound was evaluated for the antitumor activity against L1210 leukemia in mice at 100 mg/kg dose; type: functional
How it was run: (§2)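 CDF1 mice, 10^5 L1210 ascites cells implanted ip (from 7-day donor tumors, saline-diluted). Dosed ip once daily for 6 days from 24 h post-implant, 50-150 mg/kg, as Tween 80/saline suspension. Five mice per group, vehicle-treated controls. Read-out: % T/C, mean survival of treated/control ×100.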

[2] = system: Mus musculus; assay: Compound was evaluated for the antitumor activity against L1210 leukemia in mice at 50 mg/kg dose; type: functional
How it was run: (§3)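 L1210 ascites leukemia serially passaged in CDF1 mice; 10^5 cells implanted ip. Compounds homogenized in drops of 20% aqueous Tween 80, brought to volume with isotonic saline, given ip as fine suspensions once daily for 6 consecutive days starting 24 h after implantation. Five mice per group; vehicle controls. Endpoint: % T/C = mean survival treated/control × 100; body-weight change tracked toxicity.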

[3] = system: Mus musculus; assay: Compound was evaluated for the antitumor activity against L1210 leukemia in mice at 150 mg/kg dose; type: functional; how it was run: as §3
[4] = species: Mus musculus; assay: Compound was evaluated for the antineoplastic activity against L1210 leukemia in mice.; type: functional; how it was run: as §2
[5] = system: Mus musculus; assay: Compound was evaluated for the antitumor activity as average change in body weight against L1210 leukemia in mice at 100 mg/kg dose; type: functional
How it was run: (§4)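 CDF1 mice carrying ip L1210 ascites (10^5 cells), dosed ip daily for 6 consecutive days starting 24 h after implant, in Tween 80/isotonic saline suspension. Five mice per group. Toxicity taken as mean percent body weight change from start to end of therapy.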

[6] = system: Mus musculus; assay: Compound was evaluated for the antitumor activity as average change in body weight against L1210 leukemia in mice at 150 mg/kg dose; type: functional; how it was run: as §4
[7] = system: Mus musculus; assay: Compound was evaluated for the antitumor activity as average change in body weight against L1210 leukemia in mice at 50 mg/kg dose; type: functional; how it was run: as §4
[8] = Compound was evaluated for relative alkylating activity
[9] = system: Mus musculus; assay: as §1; type: functional; how it was run: as §3; remark: listed apart in the source
[10] = system: Mus musculus; assay: Compound was evaluated for the antitumor activity as average change in body weight against L1210 leukemia in mice 100 mg/kg dose; type: functional; how it was run: as §4
[11] = system: Mus musculus; assay: Compound was evaluated for the antitumor activity as average change in body weight against L1210 leukemia in mice 150 mg/kg dose; type: functional; how it was run: as §4

Compound	T/C [2] [%]	Max T/C [4] [%]	Average change in weight [5] [%]	Average change in weight [6] [%]	Average change in weight [7] [%]	Relative activity [8]	other results
COc1ccc(S(=O)(=O)NN(C)S(=O)(=O)c2ccc(C)cc2)cc1	116	162	7.8	2.9	7.7	91	T/C [1]: 162%; Average survival time ([2]; 50 mg/kg): 15 days and 13.2 days; T/C [3]: 143%
CN(NC(=O)c1ccccc1)C(=O)c1ccccc1		97				10	
Cc1ccc(S(=O)(=O)NN(C)S(=O)(=O)c2ccc(Cl)cc2)cc1		141	5.5	-4.6	5.1	163	Average survival time [9]: 13 days; Average survival time [3]: 10 days
Cc1ccc(S(=O)(=O)N(C)NS(=O)(=O)c2ccccc2)cc1	162	162			2	112	Average survival time [2]: 15 days; Average change in weight [10]: 5.4%; Average change in weight [11]: -1.7%
CN(NS(=O)(=O)c1ccc(Cl)cc1)S(=O)(=O)c1ccc(Cl)cc1						190	
COc1ccc(S(=O)(=O)N(C)NS(=O)(=O)c2ccc(C)cc2)cc1		113	14.8	9.8	12.6	85	
Cc1ccc(S(=O)(=O)N(C)NS(=O)(=O)c2ccc(Cl)cc2)cc1	188	188	10	6	3.7	126	T/C [3]: 121%
O=S(=O)(NNS(=O)(=O)c1ccccc1)c1ccccc1						0	
Cc1ccc(S(=O)(=O)N(C)NS(=O)(=O)Cc2ccccc2)cc1						136	
Cc1ccc(S(=O)(=O)NN(C)S(=O)(=O)c2ccc(C)cc2)cc1						100	
